Screening results deposited in PubChem by several laboratories.
RAM inhibit: inhibitors of the yeast RAM network; S. cerevisiae dse1pr::URA3 reporter, 5-FOA growth OD615, 2 d; analog-sensitive cbk1-as2 kinase mutant strain; inhibition, % at 50 µM; 1.8% of 190,000 active; AID 868;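 active = inhibition above a set limit, 3 SD over mean compound inhibition, cut at about 8.4% in these data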;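 also: 0% = DMSO-only wells with no growth and 100% = 10 µM 1-NA-PP1 full growth; inhibition rescues growth on 5-FOA so higher OD means more RAM inhibition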
Biofilm kill mix: mixture kills Candida albicans biofilm cells; inhibition, % at 7.6 µM; C. albicans biofilm persisters + clotrimazole, fluorescence viability; primary screen in compound mixtures of four per well; 0.02% of 120,000 active; AID 1242;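 active = inhibition above 30.3% in the primary screen of four-compound pools, then above 30% when the compound was retested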;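 also: compounds exposed to preformed 24 h biofilms for 48 h; 0% = untreated biofilm control and 100% = clotrimazole plus chlorhexidine kill blank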
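Test system: C. albicans biofilms. Buffer or medium: RPMI/MOPS medium, pH 7.0. Timing: 48 h compound exposure at 37 °C. Technique: Alamar Blue fluorescence. Evaluation: percent inhibition of biofilm viability.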
NCF1 inh: inhibitors of human p47phox binding; P14598; p47phox/p22phox peptide binding, fluorescence polarization, 2 h; inhibition, % at 24.7 µM; 0.53% of 220,000 active; AID 1274;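 active = inhibition above about 30%, limit read from the data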;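 also: 0% = p47phox with labelled peptide and 100% = labelled peptide alone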
Target sequence (P14598 whole entry, looked up): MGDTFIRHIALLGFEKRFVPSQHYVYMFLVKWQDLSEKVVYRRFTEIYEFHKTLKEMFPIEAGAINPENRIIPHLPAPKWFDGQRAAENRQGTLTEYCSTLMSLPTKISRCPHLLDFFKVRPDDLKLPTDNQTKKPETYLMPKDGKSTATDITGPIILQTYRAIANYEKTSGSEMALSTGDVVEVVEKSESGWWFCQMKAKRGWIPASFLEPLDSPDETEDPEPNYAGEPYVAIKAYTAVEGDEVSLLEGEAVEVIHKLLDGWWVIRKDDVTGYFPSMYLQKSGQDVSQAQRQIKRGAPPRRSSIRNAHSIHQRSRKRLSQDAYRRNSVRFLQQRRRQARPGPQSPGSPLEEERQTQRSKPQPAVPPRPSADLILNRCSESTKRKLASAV
WT yeast gro inh: growth inhibition of WT yeast, mitochondrial fusion screen; mitochondrial fusion phenotypic screen, WT strain; inhibition, % at 10 µM; 2.1% of 190,000 active; AID 1362; in the data active = inhibition above about 58%; tested in S. cerevisiae
Hck Nef HTS: blocks Nef-activated human Hck kinase; P08631; Recombinant Hck-YEEI plus Nef, Z-Lyte FRET kinase assay; inhibition, % at 20 µM; 0.68% of 220,000 active; AID 463187;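 active = Hck-Nef kinase inhibition above about 50%, limit read from the data; inactive = inhibition below that limit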;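 also: 0% = DMSO with Hck plus Nef and 100% = Hck alone without Nef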
Arbovirus anti: antivirals against arbovirus infection | arbovirus infection cell-based antiviral screen | inhibition, % at 10 µM | 0.37% of 200,000 active; in the data active = inhibition above about 30%
RAM efflux-def: RAM network inhibition, efflux-deficient strain; shares compounds with RAM inhibit; S. cerevisiae efflux-deficient reporter strain, 5-FOA growth OD615, 2 days; max inhibition, %; 1,200 tested, under 10 active; AID 1305; call rule not given here;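 also: plate controls were vehicle for no effect and reference inhibitor for full effect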
* hit, by the source's call. This is a sample that favours compounds with a hit; in the whole collection about 4.6% have one here.

Results for O=C(COC(=O)CNS(=O)(=O)c1cccc(Br)c1)Nc1ccccc1Sc1ccccc1 ?
RAM inhibit: 15.0*; Biofilm kill mix: 16.9; NCF1 inh: -17.5; WT yeast gro inh: 1.5; Hck Nef HTS: 5.7; Arbovirus anti: 6.3; RAM efflux-def: 1.7

How did Brc1ccccc1-c1nnc2sc(Cc3ccccc3)nn12 do in these assays?
RAM inhibit: 33.4*; NCF1 inh: -3.7; WT yeast gro inh: 13.3; Hck Nef HTS: 0.9; Arbovirus anti: -12.1; RAM efflux-def: 4.2

How did Cc1ccc(NC(=O)c2cc(S(=O)(=O)NCCC3=CCCCC3)ccc2F)cc1 do in these assays?
RAM inhibit: 15.9*; Biofilm kill mix: 24.5; NCF1 inh: -17.6; WT yeast gro inh: 55.3; Hck Nef HTS: 1.2; Arbovirus anti: 16.1; RAM efflux-def: 3.6

What do the screens show for `CCCCCCN(C(=O)CCCCCN1C(=O)NC(c2ccc(-c3ccccc3)cc2)C(C(=O)OCc2ccccc2)=C1C)C(C)C(=O)NCCCC` (centres undefined)?
RAM inhibit: 28.5*; Biofilm kill mix: -3.0; NCF1 inh: -19.3; WT yeast gro inh: -21.4; Hck Nef HTS: -4.8; Arbovirus anti: -8.7; RAM efflux-def: 6.0

Results for O=C(COc1ccc(Cl)cc1Cl)OCC(=O)N1CCCc2ccccc21 ?
RAM inhibit: 7.6; Biofilm kill mix: 13.6; NCF1 inh: -13.7; WT yeast gro inh: 52.3; Hck Nef HTS: -1.4; Arbovirus anti: -0.2

Results for Cc1ncc(CN2CCN(CCc3ccccc3)C(CCO)C2)s1 (centres undefined) ?
RAM inhibit: 1.4; Biofilm kill mix: 25.8; NCF1 inh: 2.1; WT yeast gro inh: -10.5; Hck Nef HTS: 21.9; Arbovirus anti: -3.3

What do the screens show for `COc1ccccc1OCCNS(=O)(=O)c1ccc2oc3ccccc3c2c1`?
RAM inhibit: 14.6*; Biofilm kill mix: 17.5; NCF1 inh: -20.9; WT yeast gro inh: 45.2; Hck Nef HTS: 4.0; Arbovirus anti: -0.2; RAM efflux-def: 4.9

How did COc1ccc(N2CCN(C(C)C(=O)N3CC(C)OC(C)C3)CC2)cc1 (centres undefined) do in these assays?
RAM inhibit: 0.1; Biofilm kill mix: 5.8; NCF1 inh: -4.4; WT yeast gro inh: 2.0; Hck Nef HTS: -3.8; Arbovirus anti: 10.2

What do the screens show for `O=S(=O)(Nc1ccc(-c2csc(-c3ccccc3)n2)cc1)c1ccccc1`?
RAM inhibit: 13.1*; Biofilm kill mix: 9.7; NCF1 inh: -23.8; WT yeast gro inh: 90.6*; Hck Nef HTS: -17.2; Arbovirus anti: -35.3; RAM efflux-def: 1.4

Results for C=CCOC(=O)C1=C[C@H](c2coc3ccccc3c2=O)C[C@H](OCc2ccc(CO)cc2)O1 ?
RAM inhibit: 2.0; Biofilm kill mix: 11.9; WT yeast gro inh: -25.0; Hck Nef HTS: 3.7; Arbovirus anti: 1.6

Results for COc1ccc(Oc2cnn(-c3ccccc3)c(=O)c2Br)cc1 ?
RAM inhibit: 1.7; Biofilm kill mix: 12.5; NCF1 inh: 1.4; WT yeast gro inh: 5.0; Hck Nef HTS: 2.0; Arbovirus anti: 7.2

What do the screens show for `NC(=O)CSc1cn(CCNC(=O)c2cccs2)c2ccccc12`?
Biofilm kill mix: 7.5; NCF1 inh: -10.1; WT yeast gro inh: 14.6; Hck Nef HTS: 19.9; Arbovirus anti: 3.4

Results for [O-]/C(=C(\C(=S)NCc1ccccc1)[n+]1ccccc1)c1ccc(Cl)s1 ?
RAM inhibit: 1.8; Biofilm kill mix: 9.1; NCF1 inh: -11.8; WT yeast gro inh: -28.1; Hck Nef HTS: 25.6; Arbovirus anti: 2.1

What do the screens show for `COc1ccc(S(=O)(=O)N2CCCC2C(=O)Nc2ccc(O)cc2)cc1` (centres undefined)?
RAM inhibit: 1.2; NCF1 inh: -20.6; WT yeast gro inh: 6.8; Hck Nef HTS: -0.1; Arbovirus anti: -8.9

How did COc1ccccc1NC(=O)C(Sc1ccccc1)c1ccccc1 (centres undefined) do in these assays?
RAM inhibit: 11.5*; Biofilm kill mix: 9.4; NCF1 inh: -10.7; WT yeast gro inh: 43.4; Hck Nef HTS: 0.0; Arbovirus anti: 2.2; RAM efflux-def: 3.5

Results for CC(C)(C)[C@H]1C=C(C(=O)N2CCN(Cc3ccccc3)CC2)O[C@@H](OCCCCO)C1 ?
RAM inhibit: 2.7; Biofilm kill mix: 4.0; WT yeast gro inh: -27.6; Hck Nef HTS: -5.1; Arbovirus anti: -4.4

What do the screens show for `CN(C)CCNS(=O)(=O)c1ccc(N2CCN(c3ccc(F)cc3)CC2)c([N+](=O)[O-])c1`?
RAM inhibit: -0.4; Biofilm kill mix: 2.4; NCF1 inh: -5.2; WT yeast gro inh: 26.7; Hck Nef HTS: 5.5; Arbovirus anti: -41.3

What do the screens show for `COc1cc(O)cc2occ(-c3ccc(O)cc3)c(=O)c12`?
RAM inhibit: -0.3; Biofilm kill mix: 14.1; NCF1 inh: 0.6; WT yeast gro inh: 1.0; Hck Nef HTS: -25.6; Arbovirus anti: 4.3

How did CCOC(=O)C1CCN(S(=O)(=O)C(F)(F)c2nc3ccccc3s2)CC1 do in these assays?
RAM inhibit: 3.0; NCF1 inh: -4.1; WT yeast gro inh: 8.4; Hck Nef HTS: 0.3; Arbovirus anti: 8.6; RAM efflux-def: 1.4

Results for CCOC(=O)c1c(-c2cccc([N+](=O)[O-])c2)csc1NC(=O)CCCOc1ccccc1 ?
RAM inhibit: 14.1*; Biofilm kill mix: 9.1; NCF1 inh: -29.2; WT yeast gro inh: -6.8; Hck Nef HTS: 4.7; Arbovirus anti: 10.4; RAM efflux-def: 3.0

How did CCOC(=O)Cc1csc(NS(=O)(=O)c2ccc(SC)cc2)n1 do in these assays?
RAM inhibit: -1.6; Biofilm kill mix: 14.3; NCF1 inh: -2.1; WT yeast gro inh: 4.5; Hck Nef HTS: -3.0; Arbovirus anti: 1.2

How did COc1ccc(C(=O)O/N=C/c2c(C(F)(F)F)nn(C)c2SCc2ccccc2Cl)cc1 do in these assays?
RAM inhibit: 11.9*; NCF1 inh: 9.0; WT yeast gro inh: 17.9; Hck Nef HTS: 2.6; Arbovirus anti: -31.8; RAM efflux-def: 4.0

Results for CN(C)CCN(Cc1ccccc1)S(=O)(=O)c1ccc2c(c1)n(C)c(=O)c(=O)n2C ?
Biofilm kill mix: 13.3; NCF1 inh: -10.9; Hck Nef HTS: 4.3

How did CCCN(N=Nc1cccc([N+](=O)[O-])c1)c1cccc([N+](=O)[O-])c1 do in these assays?
RAM inhibit: 12.4*; NCF1 inh: -3.2; WT yeast gro inh: 13.9; Hck Nef HTS: -0.5; Arbovirus anti: 6.5; RAM efflux-def: 3.0

Results for O=C(CSc1ccc(Cl)cc1)N1CCN(c2ccc(Cl)cc2[N+](=O)[O-])CC1 ?
RAM inhibit: 13.4*; NCF1 inh: -30.5; WT yeast gro inh: 3.1; Hck Nef HTS: -0.2; Arbovirus anti: -2.9; RAM efflux-def: 4.0

What do the screens show for `CCCOC(=O)c1ccc(Oc2c(-c3ccc(OCC)cc3O)n[nH]c2C)cc1`?
RAM inhibit: 14.9*; NCF1 inh: 0.8; WT yeast gro inh: 36.8; Hck Nef HTS: -1.2; Arbovirus anti: -43.8; RAM efflux-def: 5.3

Results for O=C(c1cc(COc2ccc(F)cc2Cl)on1)N1CCCC(c2ccccc2)C1 (centres undefined) ?
RAM inhibit: 13.1*; Biofilm kill mix: 21.0; NCF1 inh: -10.9; WT yeast gro inh: 37.8; Hck Nef HTS: 26.0; Arbovirus anti: -9.6; RAM efflux-def: 3.6
